Results as given in ChEMBL document CHEMBL1130351, “Nonclassical 2,4-diamino-5-aryl-6-ethylpyrimidine antifolates: activity as inhibitors of dihydrofolate reductase from Pneumocystis carinii and Toxoplasma gondii and as antitumor agents” (J Med Chem, 1997).

How the values were obtained:
[1] = biological target: T1, Bifunctional dihydrofolate reductase-thymidylate synthase (Toxoplasma gondii, UniProt Q07422); assay: Inhibitory activity against Dihydrofolate reductase from Toxoplasma gondii was evaluated using 90 uM dihydrofolic acid as substrate
T1 sequence (Q07422 whole entry): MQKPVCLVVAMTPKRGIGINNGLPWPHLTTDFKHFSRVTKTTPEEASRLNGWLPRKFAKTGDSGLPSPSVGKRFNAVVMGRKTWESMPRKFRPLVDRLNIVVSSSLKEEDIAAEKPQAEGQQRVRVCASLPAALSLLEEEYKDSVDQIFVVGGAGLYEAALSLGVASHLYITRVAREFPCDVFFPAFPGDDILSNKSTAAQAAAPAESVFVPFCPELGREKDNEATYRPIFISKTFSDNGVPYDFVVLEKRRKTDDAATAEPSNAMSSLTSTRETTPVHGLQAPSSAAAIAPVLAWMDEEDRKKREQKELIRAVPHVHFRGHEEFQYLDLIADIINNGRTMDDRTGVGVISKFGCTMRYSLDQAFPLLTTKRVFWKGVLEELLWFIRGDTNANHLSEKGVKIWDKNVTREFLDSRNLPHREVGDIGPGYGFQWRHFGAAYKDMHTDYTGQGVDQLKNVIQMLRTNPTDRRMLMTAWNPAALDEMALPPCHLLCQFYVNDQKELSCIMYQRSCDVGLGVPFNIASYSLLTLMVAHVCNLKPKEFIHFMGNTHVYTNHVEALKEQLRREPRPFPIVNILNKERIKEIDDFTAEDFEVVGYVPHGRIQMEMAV

[2] = system: Mus musculus; assay: Number of M5076 reticulum cell sarcoma bearing mice survived among the tested (5) on day 24 after treating with compound dose of 25 mg/Kg/day; type: functional
Method in brief: (§1)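 BDF1 female mice in groups of 5 received 10^6 M5076 cells im into the left leg on day 0. Drug was dissolved in 10-20% DMSO in arachis oil and given ip daily on days 1-17; controls got vehicle only. Tumor volumes were measured on days 12, 16, 20 and 24. T/C = test/control tumor volume ×100.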

[3] = system: Mus musculus; assay: Antitumor activity expressed as a ratio of tumor volumes of test (T) animals compared to control (C) animals(100) at a dose of 25 mg/kg/day; type: functional; method in brief: as §1
[4] = system: Mus musculus; assay: Antitumor activity expressed as a ratio of tumor volumes of test (T) animals compared to control (C) animals(100) at a dose of 3.125 mg/kg/day; type: functional; method in brief: as §1
[5] = system: Mus musculus; assay: Number of M5076 reticulum cell sarcoma bearing mice survived among the tested (5) on day 24 after treating with compound dose of 3.125 mg/Kg/day; type: functional; method in brief: as §1
[6] = system: Mus musculus; assay: Number of M5076 reticulum cell sarcoma bearing mice survived among the tested (5) on day 24 after treating with compound dose of 12.5 mg/Kg/day; type: functional; method in brief: as §1
[7] = system: Mus musculus; assay: Antitumor activity expressed as a ratio of tumor volumes of test (T) animals compared to control (C) animals(100) at a dose of 12.5 mg/kg/day; type: functional; method in brief: as §1

SMILES | IC50 [1] [nM] | also measured
CCc1nc(N)nc(N)c1-c1ccc(NCc2ccc(C(=O)N3CCCCC3)cc2)c([N+](=O)[O-])c1 | 140 | –
CCc1nc(N)nc(N)c1-c1ccc(N(C)Cc2ccccc2)c([N+](=O)[O-])c1 | – | Survivors [2]: 5; T/C [3]: 37%
CCc1nc(N)nc(N)c1-c1ccc(NCc2ccc(S(N)(=O)=O)cc2)c([N+](=O)[O-])c1 | 5.8 | –
CCOC(=O)CCC(NC(=O)c1ccc(CNc2ccc(-c3c(N)nc(N)nc3CC)cc2[N+](=O)[O-])cc1)C(=O)OCC (stereo not drawn) | 7.1 | –
CN(Cc1cnc2nc(N)nc(N)c2n1)c1ccc(C(=O)N[C@@H](CCC(=O)O)C(=O)O)cc1 [METHOTREXATE] | – | T/C [4]: 92%; Survivors [5]: 5
CCc1nc(N)nc(N)c1-c1ccc(N(C)Cc2ccc(C(=O)NC)cc2)c([N+](=O)[O-])c1 | 7.4 | Survivors [6]: 5; T/C [7]: 15%
CCc1nc(N)nc(N)c1-c1ccc(NCc2ccccc2)c([N+](=O)[O-])c1 | 19 | –
CCc1nc(N)nc(N)c1-c1ccc(NCc2ccc(C(=O)N(C)C)cc2)c([N+](=O)[O-])c1 | 7.9 | –
CCc1nc(N)nc(N)c1-c1ccc(N(C)Cc2ccc(C(=O)O)cc2)c([N+](=O)[O-])c1 | 3.1 | Survivors [6]: 5; T/C [7]: 100%
CCc1nc(N)nc(N)c1-c1ccc(N(C)Cc2ccc(C3=NC(C)(C)CO3)cc2)c([N+](=O)[O-])c1 | 14 | –
CCc1nc(N)nc(N)c1-c1ccc(NCc2ccc(C3OCCO3)cc2)c([N+](=O)[O-])c1 | 15 | –
CCc1nc(N)nc(N)c1-c1ccc(NCc2ccc(C(=O)O)cc2)c([N+](=O)[O-])c1 | 1.8 | –
CCc1nc(N)nc(N)c1-c1ccc(NCc2ccc(C(N)=O)cc2)c([N+](=O)[O-])c1 | 3.7 | –
CCc1nc(N)nc(N)c1-c1ccc(NCc2ccc(C(=O)NC)cc2)c([N+](=O)[O-])c1 | 4.3 | –
Cc1nc(N)nc(N)c1-c1ccc(Cl)c(Cl)c1 [METOPRINE] | – | T/C [4]: <8%; Survivors [5]: 1
CCc1nc(N)nc(N)c1-c1ccc(NCc2ccc(C(=O)NC(CCC(=O)O)C(=O)O)cc2)c([N+](=O)[O-])c1 (stereo not drawn) | 6.2 | –
